Published values pooled from the literature.
Compare with care: the assays were run in different laboratories.
BRD9: Bromodomain-containing protein 9 (BRD9, Homo sapiens, UniProt Q9H8M2)
PKMYT1: Membrane-associated tyrosine- and threonine-specific cdc2-inhibitory kinase (PKMYT1, Homo sapiens, UniProt Q99640)

COc1cc(-c2cc(C(C)=O)n3ccccc23)c(OC)cc1Cn1ccnc1 has a ΔTm of 11.8 °C (BRD9; thermal stability; DSF; 200 µM).
With CC(=O)ON=C1C=CC(=C(C#N)c2ccccc2)C=C1 the activity vs control was 57% (Serine/threonine-protein kinase haspin (HASPIN, Homo sapiens, UniProt Q8TF76); enzyme activity; inhibitor; ADP detection; 20 µM).
Cc1cc(F)cc2c(CCC(=O)N[C@@H]3C(=O)NC[C@H]3O)c(-c3ccc(F)cc3)[nH]c12 has an inhibition of -2% (Beta-2 adrenergic receptor (ADRB2, Homo sapiens, UniProt P07550); cell-free assay; 10 µM).
C#Cc1cc(-c2cc(Nc3nc(N[C@@H](C)c4ccc(F)cn4)ncc3Cl)n[nH]2)ccc1C=O gave an inhibition of 18.9% (G protein-coupled receptor kinase 6 (GRK6, Homo sapiens, UniProt P43250); enzyme activity; inhibitor; 0.2 µM).
Cc1ncc(-c2cc3cc(-c4c(C)ccc(O)c4C)cnc3[nH]2)cn1 has an inhibition of 104% (PKMYT1; cell-free assay; TR-FRET; 3.333 µM).
The inhibition of Cc1cc(O)c(-c2ccc([C@@H](C)CN(C)C)cc2)c2c1[nH]c(=O)c1sccc12 is reported as -0.0609% (Phosphatidylinositol 5-phosphate 4-kinase type-2 alpha (PIP4K2A, Homo sapiens, UniProt P48426); enzyme activity; inhibitor; 0.1 µM).
With CCN(C)Cc1c(OC)cc(-c2cc(C(C)=O)n3ccccc23)cc1OC the ΔTm was 15.5 °C (BRD9; thermal stability; DSF; 200 µM).
The remaining binding of CCCCC(=O)Nc1ccc(-c2ccc3ncn(CCC)c(=O)c3c2)cn1 is reported as 86% (PKMYT1; binding; competition with immobilised ligand; 0.5 µM).
The inhibition of NC/C(=C\F)COc1cccc(Cn2c(=S)[nH]c(=O)c3[nH]cnc32)c1 is reported as less than 50% (Ileal sodium/bile acid cotransporter (SLC10A2, Homo sapiens, UniProt Q12908); transporter uptake; inhibitor; 30 µM).
CCC(=O)c1cc(-c2cc(OC)c(Cn3ccnc3)cc2OC)c2ccccn12 gave a ΔTm of 9.5 °C (BRD9; thermal stability; DSF; 200 µM).
CCN1/C(=C/C(C)=O)Sc2ccc(F)cc21 gave an inhibition of 0% (Histamine H3 receptor (HRH3, Homo sapiens, UniProt Q9Y5N1); ligand displacement; radioligand; 10 µM).
For COc1cc(C(C)O)c(OC)cc1-c1cc(C(C)=O)n2ccccc12 (stereo not drawn), the ΔTm was 9.9 °C (BRD9; thermal stability; DSF; 200 µM).
The remaining binding of COc1ccc2oc(-c3ccc4nc(N)oc4c3)c/c(=N\c3ccccc3NC(=O)CCN)c2c1 is reported as 109% (Activin receptor type-2A (ACVR2A, Homo sapiens, UniProt P27037); binding; competition with immobilised ligand; 1 µM).
C1=C/COCc2cc(ccc2OCCN2CCCC2)Nc2nccc(n2)-c2cccc(c2)COC/1 gave a remaining binding of 5.9% (Cyclin-dependent kinase-like 3 (CDKL3, Homo sapiens, UniProt Q8IVW4); binding; 0.1 µM).
For CCC(=O)c1cc(-c2cc(OC)c(Cn3ccnc3)c(OC)c2)c2ccccn12, the ΔTm was 9.8 °C (BRD9; thermal stability; DSF; 200 µM).
